Active and inactive are the calls of the source. The calls are words filed in the database; no cut-off is given here.
Columns and labels:
[1] = test system: MCF7; experiment: Growth inhibition of human MCF7 cells after 72 hrs by MTT assay; assay type: functional, cell-based; settings: MCF7, 72 h
In short: (§1)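 MTT viability assay. Cells seeded at 3 × 10^3 per well and allowed 24 h, then treated 72 h with a concentration series from 1 mM DMSO stocks. MTT (5 mg/ml in PBS) added for 5 h, formazan dissolved in DMSO, absorbance read at 570 nm.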

[2] = Drug uptake in cytoplasm of human MCF7 cells at 10 uM after 24 hrs by fluorescence microscopy; assay type: ADME, cell-based; settings: mcf7, 24 h
In short: (§2)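 MCF-7 cells seeded at 5 × 10^4 per well, exposed to compound at 10 μM for 24 h, then imaged by fluorescence microscopy for intracellular fluorescence and morphology.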

[3] = test system: HeLa; experiment: Growth inhibition of human HeLa cells after 72 hrs by MTT assay; assay type: functional, cell-based; in short: as §1
[4] = test system: MDA-MB-231; experiment: Growth inhibition of human MDA-MB-231 cells after 72 hrs ny MTT assay; assay type: functional, cell-based; settings: MDA-MB-231, 72 h; in short: as §1
[5] = Drug uptake in nucleus of human MCF7 cells at 10 uM after 24 hrs by fluorescence microscopy; assay type: ADME, cell-based; settings: mcf7, 24 h; in short: as §2
[6] = Binding affinity to c-myc G-quadruplex DNA (unknown origin) assessed as increase in melting temperature by FRET assay
In short: (§3)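 FAM/TAMRA dual-labelled c-myc oligonucleotide (1 μM) in Tris-KCl buffer pH 7.2, annealed at 92 °C for 5 min and slowly cooled to room temperature. Compound added at varying concentrations. Fluorescence melting curves recorded on a real-time PCR system, holding each temperature 30 s before each reading. Tm shift taken relative to the no-compound control.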

[7] = Binding affinity to c-myc G-quadruplex DNA (unknown origin) assessed as change in melting temperature at 1 uM by FRET assay; in short: as §3
[8] = test system: MCF7; experiment: Induction of apoptosis in human MCF7 cells assessed as cell membrane rupture at 10 uM after 24 hrs by fluorescence microscopy; assay type: functional, cell-based; in short: as §2
[9] = Binding affinity to c-myc G-quadruplex DNA (unknown origin) assessed as reduction in DNA CD signal strengths […] by CD spectroscopy; design: scale not given: the % may be the effect or the level left
In short: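 CD of pre-folded c-myc G4 DNA (2 × 10^-6 M) in Tris-KCl buffer pH 7.2, 1 cm cell. Ligand added from 1 mM stock every 3 min, final range (0–118) × 10^-6 M.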

[10] = test system: MCF7; experiment: Induction of cell shrinking in human MCF7 cells at 10 uM after 24 hrs by fluorescence microscopy; assay type: functional, cell-based; in short: as §2
[11] = test system: MCF7; experiment: Induction of cell membrane changes in human MCF7 cells assessed as roughening and unevening of cell membrane surface at 10 uM after 24 hrs by fluorescence microscopy; assay type: functional; in short: as §2
[12] = Binding affinity to c-myc G-quadruplex DNA (unknown origin) assessed as hypochromism at IL absorption at 20 uM by electronic spectra titration method
In short: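 Titration in Tris-KCl buffer pH 7.2 with ligand held at 20 μM and G4 DNA added stepwise. 3 min incubation before each UV-vis spectrum. Hypochromism read at the intraligand band (250–300 nm).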

[13] = Stabilization of c-myc G-quadruplex DNA (unknown origin) assessed as reduction in Taq polymerase-mediated 5' to 3' extension at 10 to 40 uM by PCR stop assay
In short: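 PCR-stop assay in 1× PCR buffer with c-myc G4 DNA primer pair (10 pM each), dNTPs 0.16 mM, Taq 2.5 U and compound over 0–250 μM. Cycling: 94 °C 3 min, then 30 cycles of 94/58/72 °C for 30 s each. Products run on 15% native PAGE in TBE and silver stained.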

[14] = Binding affinity to c-myc G-quadruplex DNA (unknown origin) assessed as change in melting temperature at 3 uM by FRET assay; in short: as §3

SMILES	IC50 [1] [µM]	Drug uptake [2]	IC50 [3] [µM]	IC50 [4] [µM]	Drug uptake [5]	Activity [6]	ΔTm [7] [°C]	Activity [9] [%]	Activity [12] [%]	Activity [13]	ΔTm [14] [°C]	Activity [8]	Activity [10]	Activity [11] [%]
O=S(=O)(O)c1ccc(-c2nc3c4cccnc4c4ncccc4c3[nH]2)cc1	184	Not Active	62.4	60	Not Active	–	–	–	–	–	–	–	–	–
Brc1ccc(-c2nc3c4cccnc4c4ncccc4c3[nH]2)cc1	22.9	Active	8.5	3.6	Active	Dose-dependent effect	3.4	23	9.4	Dose-dependent effect	6.4	Active	Active	<20

Now from value to compound, other results behind:

IC50 [1] [µM]	Drug uptake [2]	IC50 [3] [µM]	IC50 [4] [µM]	Drug uptake [5]	Activity [6]	ΔTm [7] [°C]	Activity [9] [%]	Activity [12] [%]	Activity [13]	ΔTm [14] [°C]	SMILES	Activity [8]	Activity [10]	Activity [11] [%]
27.3	Active	7.9	36	Active	–	–	–	–	–	–	Brc1ccccc1-c1nc2c3cccnc3c3ncccc3c2[nH]1	–	–	–
72.6	Not Active	5.1	74.2	Not Active	–	–	–	–	–	–	c1ccc(-c2nc3c4cccnc4c4ncccc4c3[nH]2)cc1	–	–	–
162	Not Active	240	152	Not Active	–	–	–	–	–	–	O=S(=O)(O)c1ccccc1-c1nc2c3cccnc3c3ncccc3c2[nH]1	–	–	–

Reference: ChEMBL document CHEMBL3351432, “Microwave-assisted synthesis of phenanthroimidazole derivatives as stabilizer of c-myc G-quadruplex DNA” (Bioorg Med Chem, 2014)
